What all share (assay type): cell-based
In series [1] the target is T1, Transient receptor potential cation channel subfamily V member 2 (Mus musculus) (UniProt Q9WTR1).
T1 sequence (whole entry): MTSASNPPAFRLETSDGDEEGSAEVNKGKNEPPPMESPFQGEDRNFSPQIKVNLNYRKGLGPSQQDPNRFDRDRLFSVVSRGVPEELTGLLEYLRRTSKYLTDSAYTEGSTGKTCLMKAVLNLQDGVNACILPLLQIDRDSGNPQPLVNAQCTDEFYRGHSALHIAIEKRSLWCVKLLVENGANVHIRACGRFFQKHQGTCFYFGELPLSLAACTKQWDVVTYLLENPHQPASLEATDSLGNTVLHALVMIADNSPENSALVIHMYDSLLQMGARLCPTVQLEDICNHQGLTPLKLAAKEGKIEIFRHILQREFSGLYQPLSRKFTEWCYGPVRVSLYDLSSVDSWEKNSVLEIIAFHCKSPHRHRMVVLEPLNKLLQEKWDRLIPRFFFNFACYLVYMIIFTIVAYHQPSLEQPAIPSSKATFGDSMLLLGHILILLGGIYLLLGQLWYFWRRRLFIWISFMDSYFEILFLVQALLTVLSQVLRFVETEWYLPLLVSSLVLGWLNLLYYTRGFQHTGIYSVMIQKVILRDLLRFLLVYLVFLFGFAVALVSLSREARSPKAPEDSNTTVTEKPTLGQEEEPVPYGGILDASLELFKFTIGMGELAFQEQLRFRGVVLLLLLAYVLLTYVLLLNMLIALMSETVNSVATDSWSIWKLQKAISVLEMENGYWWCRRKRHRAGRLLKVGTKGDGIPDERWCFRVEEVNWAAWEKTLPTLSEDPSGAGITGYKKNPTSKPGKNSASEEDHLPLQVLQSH
Briefly: Antagonist activity at mouse TRPV2 expressed in HEK293T cells assessed as inhibition of 2-APB evoked currents at -60 mV holding potential by whole-cell patch clamp assay. The gist of the method: (§1)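 Whole-cell voltage clamp of transiently transfected HEK293T cells co-expressing GFP, recorded 36-96 h post-transfection. Hold -60 mV; pipettes 3-7 MΩ. Bath 165 mM NaCl, 10 mM HEPES pH 7.3; pipette 140 mM KCl, 10 mM HEPES pH 7.3. Room temperature (~25 °C). IC50 from Hill fits of I/I0, the current ratio after vs before inhibitor; mean ± SEM.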
(Patch clamp records ionic current or voltage across a cell membrane.)

Another series concerns PC-3M. The series is described as follows: Cytotoxicity against human PC3M cells assessed as reduction in cell viability up to 20 uM after 48 hrs by SRB assay. The essentials:
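PC-3M cells kept in RPMI 1640 with 10% FBS at 37 °C, 5% CO2.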

For the next series, the species on record is Mus musculus. The series is described as follows: Antagonist activity at mouse LPA-induced TRPV2/LPAR1 expressed in HEK293T cells assessed as inhibition of 2-APB evoked currents at 1 uM after 3 mins in presence of AM966 by whole-cell patch clamp assay. The gist of the method: as §1
For series [2], the system named is T2, Transient receptor potential cation channel subfamily V member 2 (Mus musculus), Q9WTR1 [F467S].
T2 sequence (whole entry): T1 sequence (whole entry) with F467S
Briefly: Antagonist activity at mouse TRPV2 F467S mutant expressed in HEK293T cells assessed as inhibition of 2-APB evoked currents at 0.3 to 3 uM by whole-cell patch clamp assay. The essentials: as §1

In series [3] the test system is Transient receptor potential cation channel subfamily V member 1 (Mus musculus), Q704Y3 [T551L]. Briefly: Antagonist activity at mouse TRPV1 T551L mutant expressed in HEK293T cells assessed as inhibition of 2-APB evoked currents at > 1 uM at -60 mV holding potential by whole-cell patch clamp assay. The gist of the method:
as §1

The target in series [4] is Transient receptor potential cation channel subfamily V member 4 (Mus musculus) (UniProt Q9EPK8). The series is described as follows: Antagonist activity at mouse TRPV4 expressed in HEK293T cells assessed as inhibition of GSK-1016790A evoked currents at 3 to 10 uM -60 mV holding potential by whole-cell patch clamp assay. The gist of the method:
as §1

Positions count from the first letter of the chain named. Calls of active or inactive are those of the source. No cut-off for these calls is given here.

Chain of Transient receptor potential cation channel subfamily V member 1 (Mus musculus), Q704Y3 [T551L] (Q704Y3 whole entry T551L): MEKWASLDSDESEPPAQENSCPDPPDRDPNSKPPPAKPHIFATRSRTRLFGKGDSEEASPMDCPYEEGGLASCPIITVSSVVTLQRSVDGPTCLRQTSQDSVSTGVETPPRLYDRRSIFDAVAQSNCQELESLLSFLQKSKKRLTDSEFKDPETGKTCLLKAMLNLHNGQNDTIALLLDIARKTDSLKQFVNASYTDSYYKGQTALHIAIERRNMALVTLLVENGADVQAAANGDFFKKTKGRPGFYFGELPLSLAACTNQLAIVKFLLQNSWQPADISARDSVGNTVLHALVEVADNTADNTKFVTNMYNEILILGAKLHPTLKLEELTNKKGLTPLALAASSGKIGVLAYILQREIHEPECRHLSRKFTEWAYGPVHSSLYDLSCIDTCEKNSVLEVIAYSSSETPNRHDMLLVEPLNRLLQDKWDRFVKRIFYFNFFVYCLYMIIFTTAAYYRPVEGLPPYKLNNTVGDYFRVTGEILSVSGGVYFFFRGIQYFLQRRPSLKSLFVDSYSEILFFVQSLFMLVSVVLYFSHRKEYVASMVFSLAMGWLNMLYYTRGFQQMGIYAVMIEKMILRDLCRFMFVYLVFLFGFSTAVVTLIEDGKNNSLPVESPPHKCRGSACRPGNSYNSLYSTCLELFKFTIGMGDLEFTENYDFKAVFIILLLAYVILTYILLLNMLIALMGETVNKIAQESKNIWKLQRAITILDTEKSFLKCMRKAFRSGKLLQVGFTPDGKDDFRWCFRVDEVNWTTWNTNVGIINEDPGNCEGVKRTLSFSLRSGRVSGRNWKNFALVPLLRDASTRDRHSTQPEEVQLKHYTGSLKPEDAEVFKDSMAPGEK
Chain of Transient receptor potential cation channel subfamily V member 4 (Mus musculus) (Q9EPK8 whole entry): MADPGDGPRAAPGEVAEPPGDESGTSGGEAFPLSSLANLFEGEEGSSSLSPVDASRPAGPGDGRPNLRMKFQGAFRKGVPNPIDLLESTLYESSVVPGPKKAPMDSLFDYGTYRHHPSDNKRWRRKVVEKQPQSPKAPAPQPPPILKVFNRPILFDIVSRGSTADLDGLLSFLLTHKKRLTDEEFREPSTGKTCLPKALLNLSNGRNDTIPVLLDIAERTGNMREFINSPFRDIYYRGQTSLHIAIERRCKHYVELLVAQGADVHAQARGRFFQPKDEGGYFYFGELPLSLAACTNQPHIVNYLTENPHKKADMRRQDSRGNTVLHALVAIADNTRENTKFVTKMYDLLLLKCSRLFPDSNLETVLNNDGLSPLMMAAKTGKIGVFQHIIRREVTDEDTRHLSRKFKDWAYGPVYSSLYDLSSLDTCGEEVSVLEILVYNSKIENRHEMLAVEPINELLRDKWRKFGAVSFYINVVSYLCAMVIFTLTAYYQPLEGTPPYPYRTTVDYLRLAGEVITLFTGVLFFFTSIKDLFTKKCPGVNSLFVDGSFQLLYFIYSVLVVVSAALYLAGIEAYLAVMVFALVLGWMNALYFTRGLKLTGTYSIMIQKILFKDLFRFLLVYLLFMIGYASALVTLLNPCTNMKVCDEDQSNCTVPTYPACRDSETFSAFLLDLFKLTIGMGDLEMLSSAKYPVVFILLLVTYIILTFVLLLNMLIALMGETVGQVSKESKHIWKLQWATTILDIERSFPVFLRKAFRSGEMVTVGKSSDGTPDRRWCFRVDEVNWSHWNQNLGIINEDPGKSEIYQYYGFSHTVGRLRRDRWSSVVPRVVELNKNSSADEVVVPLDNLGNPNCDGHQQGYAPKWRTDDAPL

Consider `CCCN(C)c1cc(C(F)(F)F)nc(SCCC(=O)NCc2ccco2)n1`, for which, in series [1], the inhibition entry is “Dose-dependent effect”. Also, in the series on PC-3M, the Activity entry is “Non-Toxic”. Further, the inhibition entry (in the series filed under Mus musculus; in series [2]; in series [4]) was “inactive” throughout. Besides, in series [3], the inhibition entry was “Active”.
